Assay results reported in ChEMBL document CHEMBL4229550, “An antimycobacterial pleuromutilin analogue effective against dormant bacilli” (Bioorg Med Chem, 2018).
In brackets after ≈: the same amount, converted by molar mass. Activity calls are given as the source filed them. No cut-off for these calls is given here.

How the values were obtained:
Vero = test: Cytotoxicity against African green monkey Vero cells assessed as reduction in cell viability after 72 hrs by MTT assay; assay type: cell-based; details: Chlorocebus sabaeus
Procedure, shortened: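 Vero cells were grown in complete EMEM with 10% FBS and exposed for 72 h to 0.78–200 µg/mL. The medium was then swapped for phenol-red-free EMEM and MTT was added. Formazan absorbance was read at 570 nm to give IC50.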

Staphylococcus aureus [1] = test: Antibacterial activity against Staphylococcus aureus BAA 1683 incubated for 24 hrs under aerobic condition by MABA; assay type: functional; details: BAA 1683, 24 h, read-out: MIC100
Procedure, shortened: (§1)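 Mid-log cultures at OD 0.5 were exposed to serial dilutions under aerobic conditions at 37 °C for 24 h. Resazurin was then added from a 0.08% stock for 1 h. MIC100 was the lowest concentration where the dye stayed blue (pink means growth). Absorbance was also read at 570 and 600 nm.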

Escherichia coli [2] = test: Inhibition of protein translation/transcription in Escherichia coli S30 cell extract at 0.1 ug/ml using circular DNA with pBESTluc after 60 mins by luciferase reporter gene assay; assay type: functional
Procedure, shortened: (§2)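 Coupled transcription/translation used E. coli S30 extract, amino acid mix and premix, with the pBESTluc template carrying firefly luciferase under the tac promoter. Compounds were added in DMSO and reactions were started with DNA. Incubation was 60 min at 37 °C, stopped on ice, and luciferase was read after adding assay substrate.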

Escherichia coli [3] = test: Inhibition of protein translation/transcription in Escherichia coli S30 cell extract at 0.5 ug/ml using circular DNA with pBESTluc after 60 mins by luciferase reporter gene assay; assay type: functional; procedure, shortened: as §2
Enterococcus faecalis [4] = test: Bactericidal activity against Enterococcus faecalis ATCC 19433 incubated for 24 hrs under aerobic condition by MABA; assay type: functional; details: ATCC 19433, 24 h
Mus musculus = test: Oral bioavailability in Balb/c mouse at 30 mg/kg; assay type: ADME, organism-based; details: in vivo
Procedure, shortened: (§3)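 Single oral dose of 30 mg/kg in BALB/c mice (n = 6). Serum PK parameters were t1/2, tmax, Cmax and AUC over 0–24 h and to infinity. Oral bioavailability F was calculated against the 3 mg/kg IV dose.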

Streptococcus pneumoniae [5] = test: Bactericidal activity against Streptococcus pneumoniae ATCC 6301 incubated for 24 hrs under aerobic condition by MABA; assay type: functional; details: ATCC 6301, 24 h
Staphylococcus aureus [6] = test: Bactericidal activity against Staphylococcus aureus BAA 1683 incubated for 24 hrs under aerobic condition by MABA; assay type: functional; details: BAA 1683, 24 h
[7] = AUC (0 to 24 hrs) in Balb/c mouse serum at 30 mg/kg, po; assay type: ADME, organism-based; set-up: time < 24 hr, dose 30 mg/kg, route oral; procedure, shortened: as §3
[8] = tested on: Mycobacterium tuberculosis; test: Bactericidal activity against Mycobacterium tuberculosis H37Rv at 2 times MIC measured every 24 hrs up to 12 days by time kill assay relative to control; assay type: functional
Procedure, shortened: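 Mid-log H37Rv (OD 0.5) is diluted to OD 0.25 and exposed at MIC, 2×MIC or 4×MIC. Every 24 h cultures are diluted 10- to 10,000-fold and plated on 7H10/OADC agar. Plates are incubated 15 days at 37 °C before colony counts.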

Staphylococcus aureus [9] = test: Bactericidal activity against Staphylococcus aureus incubated for 24 hrs under aerobic condition by MABA; assay type: functional
Staphylococcus aureus [10] = test: Bactericidal activity against Staphylococcus aureus BAA 44 incubated for 24 hrs under aerobic condition by MABA; assay type: functional; details: BAA 44, 24 h
[11] = Apparent permeability from apical to basolateral side in human Caco2 cells at 10 uM after 2 hrs by LC-MS/MS analysis; assay type: ADME, cell-based; details: caco-2, 2 h
[12] = Efflux ratio of apparent permeability in human Caco2 cells at 10 uM after 2 hrs by LC-MS/MS analysis; assay type: ADME, cell-based; details: caco-2, 2 h
Klebsiella pneumoniae = test: Bactericidal activity against Klebsiella pneumoniae ATCC 12019 incubated for 24 hrs under aerobic condition by MABA; assay type: functional; details: ATCC 12019, 24 h
Bacillus subtilis = test: Antibacterial activity against Bacillus subtilis ATCC 6051 incubated for 24 hrs under aerobic condition by MABA; assay type: functional; details: ATCC 6051, 24 h, read-out: MIC100; procedure, shortened: as §1
Escherichia coli [13] = test: Antibacterial activity against Escherichia coli ATCC 10798 incubated for 24 hrs under aerobic condition by MABA; assay type: functional; details: ATCC 10798, 24 h, read-out: MIC100; procedure, shortened: as §1
Staphylococcus aureus [14] = test: Bactericidal activity against Staphylococcus aureus ATCC 25923 incubated for 24 hrs under aerobic condition by MABA; assay type: functional; details: ATCC 25923, 24 h
[15] = AUC (0 to 24 hrs) in Balb/c mouse lung at 30 mg/kg, po; assay type: ADME, organism-based; set-up: dose 30 mg/kg, time < 24 hr, route oral; details: in vivo
[16] = Cmax in Balb/c mouse at 30 mg/kg, po; assay type: ADME, organism-based; set-up: dose 30 mg/kg, route oral; details: in vivo; procedure, shortened: as §3
Streptococcus pneumoniae [17] = test: Antibacterial activity against Streptococcus pneumoniae ATCC 6301 incubated for 24 hrs under aerobic condition by MABA; assay type: functional; details: ATCC 6301, 24 h, read-out: MIC100; procedure, shortened: as §1
Escherichia coli [18] = test: Bactericidal activity against Escherichia coli ATCC 10798 incubated for 24 hrs under aerobic condition by MABA; assay type: functional; details: ATCC 10798, 24 h
[19] = Selectivity index, ratio of IC50 for African green monkey Vero cells to MIC100 for replicating Mycobacterium tuberculosis H37Rv by MABA; assay type: toxicity; details: read-out: Selectivity Index
Procedure, shortened: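 Vero cells are cultured in EMEM with 10% FBS and exposed for 72 h to 0.78–200 µg/mL. Medium is switched to phenol-red-free EMEM, MTT is added, and formazan is read at 570 nm to give IC50. The selectivity index is Vero IC50 divided by the MABA MIC.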

[20] = Half life in Balb/c mouse serum at 30 mg/kg, po; assay type: ADME, organism-based
Procedure, shortened: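 Single 30 mg/kg oral dose in six BALB/c mice; serum half-life and tmax are derived from the concentration–time profile.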

[21] = AUC (0 to infinity) in Balb/c mouse at 30 mg/kg, po; assay type: ADME, organism-based; set-up: dose 30 mg/kg, route oral, time infinity; details: in vivo; procedure, shortened: as §3
[22] = tested on: Mycolicibacterium smegmatis; test: Antibacterial activity against Mycobacterium smegmatis ATCC 607 incubated for 48 hrs under aerobic condition by MABA; assay type: functional; details: ATCC 607, 48 h, read-out: MIC100
Procedure, shortened: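 Mid-log culture at OD 0.5 was incubated with serial dilutions aerobically at 37 °C for 48 h. Resazurin was then added from a 0.08% stock for 1 h. MIC100 was the lowest concentration that stayed blue; absorbance was also read at 570/600 nm.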

Enterococcus faecalis [23] = test: Bactericidal activity against Enterococcus faecalis ATCC 349 incubated for 24 hrs under aerobic condition by MABA; assay type: functional; details: ATCC 349, 24 h
[24] = tested on: Mycobacterium tuberculosis; test: Antibacterial activity against Mycobacterium tuberculosis Erdman infected in Balb/c mouse assessed as reduction in bacterial load in lungs at 200 mg/kg, po for 3 weeks starting from 10 days post infection measured on day 21 post infection; assay type: functional, Erdman = ATCC 35801
Procedure, shortened: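 Female BALB/c mice, 7–8 weeks old, are aerosol-infected with Mtb Erdman. From day 10 they receive oral gavage in water for three weeks, in groups of 5. Lungs and spleens are harvested at day 21 post-infection and plated for CFU. Efficacy is the log10 reduction in lung burden versus untreated (vehicle) controls.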

[25] = tested on: Mycolicibacterium smegmatis; test: Bactericidal activity against Mycobacterium smegmatis ATCC 607 incubated for 48 hrs under aerobic condition by MABA; assay type: functional; details: ATCC 607, 48 h
[26] = Cmax in Balb/c mouse lung at 30 mg/kg, po; assay type: ADME, organism-based; set-up: dose 30 mg/kg, route oral
Streptococcus salivarius = test: Bactericidal activity against Streptococcus salivarius ATCC 6301 incubated for 24 hrs under aerobic condition by MABA; assay type: functional; details: ATCC 6301, 24 h

CC[C@]1(C)C[C@@H](OC(=O)CSC(C)(C)CNC(=O)[C@H](N)CC(C)C)[C@]2(C)[C@H](C)CC[C@]3(CC[C@@H](O)[C@H]32)[C@@H](C)[C@@H]1O
IC50 (Vero): 25 µg/mL (≈ 42.9 µM)
MIC (Staphylococcus aureus [1]): > 25 µg/mL
inhibition (Escherichia coli [2]): Active
inhibition (Escherichia coli [3]): Active
MBC (Enterococcus faecalis [4]): 12.5 µg/mL (≈ 21.4 µM)
F (Mus musculus): 27.6%
MBC (Streptococcus pneumoniae [5]): > 25 µg/mL
MBC (Staphylococcus aureus [6]): > 25 µg/mL
AUC(0-t) at 24 h [7]: 2500 ng·h/mL
Activity [8]: 100%
MBC (Staphylococcus aureus [9]): 1.56 µg/mL (≈ 2.68 µM)
MBC (Staphylococcus aureus [10]): > 25 µg/mL
Papp [11]: 3.39 ×10⁻⁶ cm/s
Ratio [12]: 5.44
MBC (Klebsiella pneumoniae): 25 µg/mL (≈ 42.9 µM)
MIC (Bacillus subtilis): 25 µg/mL (≈ 42.9 µM)
MIC (Escherichia coli [13]): 12.5 µg/mL (≈ 21.4 µM)
MBC (Staphylococcus aureus [14]): > 25 µg/mL
AUC [15]: 66281 ng·h/g
Cmax [16]: 1340 ng/mL
MIC (Streptococcus pneumoniae [17]): 25 µg/mL (≈ 42.9 µM)
MBC (Escherichia coli [18]): > 25 µg/mL
selectivity ratio [19]: 30.1
half-life [20]: 10.5 h
AUC(0-inf) [21]: 2890 ng·h/mL
MIC [22]: 6.25 µg/mL (≈ 10.7 µM)
MBC (Enterococcus faecalis [23]): > 25 µg/mL
log(activity) [24]: 0.47
MBC [25]: 25 µg/mL (≈ 42.9 µM)
Cmax [26]: 6070 ng/g
MBC (Streptococcus salivarius): > 25 µg/mL
